The target of assay [1] is T1, Gastrin/cholecystokinin type B receptor (Rattus norvegicus) (UniProt P30553).
T1 sequence (whole entry): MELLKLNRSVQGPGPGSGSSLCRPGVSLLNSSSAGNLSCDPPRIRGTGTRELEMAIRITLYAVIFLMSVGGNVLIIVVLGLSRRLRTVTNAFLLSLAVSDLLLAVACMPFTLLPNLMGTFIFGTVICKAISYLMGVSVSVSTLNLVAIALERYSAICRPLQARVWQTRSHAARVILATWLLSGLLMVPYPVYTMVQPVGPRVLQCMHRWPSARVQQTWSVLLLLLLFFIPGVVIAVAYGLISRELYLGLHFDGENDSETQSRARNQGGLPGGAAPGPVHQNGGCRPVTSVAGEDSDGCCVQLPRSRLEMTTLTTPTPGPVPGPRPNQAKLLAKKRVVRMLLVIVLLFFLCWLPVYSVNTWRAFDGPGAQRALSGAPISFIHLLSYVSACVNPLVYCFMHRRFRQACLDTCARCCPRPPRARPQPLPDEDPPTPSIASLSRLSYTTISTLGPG
Description: Inhibition of gastrin stimulated acid secretion in in situ perfused rat stomach. The assay is classed as functional, tissue-based. In a few lines: (§1)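 In situ perfused stomach (Ghosh and Schild method) in urethane-anesthetized rats, with urethane given ip, or im and ip for some analogues. Acid secretion was stimulated by gastrin and test peptides were given in vivo. Antagonism is expressed as ED50 in μM/kg.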

The next assay is filed under the species Rattus norvegicus. The assay can be described thus: Inhibition of gastrin stimulated acid secretion in the in situ perfused rat stomach; Inactive. The assay is classed as functional, organism-based. In a few lines:
as §1

The record followed here is ChEMBL document CHEMBL1122950, “Structure-activity relationships of C-terminal tri- and tetrapeptide fragments that inhibit gastrin activity” (J Med Chem, 1985).

Calls of active or inactive are those of the source. The rule behind the calls is not given here. Where a SMILES comes first, the peptide text is derived from it.

Regarding `CC(C)(C)OC(=O)N[C@@H](Cc1c[nH]c2ccccc12)C(=O)N1CCC[C@H]1C(=O)N[C@@H](CC(=O)O)C(N)=O` (HELM PEPTIDE1{[CC(C)(C)OC(=O)[*:2]].W.P.D.[am]}$$$$V2.0), in assay [1], the ED50 (in general, the midpoint of the dose-response relation) worked out at 15 µmol/kg. Take `CSCC[C@H](NC(=O)[C@H](Cc1c[nH]c2ccccc12)NC(=O)OC(C)(C)C)C(=O)N[C@@H](CC(=O)O)C(N)=O` (HELM PEPTIDE1{[CC(C)(C)OC(=O)[*:2]].W.M.D.[am]}$$$$V2.0): the ED50 in assay [1] is 14 µmol/kg. The same measure, in the same setting: for `CC(C)CC(NC(=O)[C@H](Cc1c[nH]c2ccccc12)NC(=O)OC(C)(C)C)C(=O)N[C@@H](CC(=O)O)C(N)=O` (stereo not given in full) the value was 15 µmol/kg. In assay [1], `CC(C)C[C@H](NC(=O)[C@H](Cc1c[nH]c2ccccc12)NC(=O)OC(C)(C)C)C(=O)N[C@@H](CC(=O)O)C(=O)N(C)C` (HELM PEPTIDE1{[CC(C)(C)OC(=O)[*:2]].W.L.D.[CN(C)[*:1]]}$$$$V2.0) registered an ED50 of 10 µmol/kg. Same read-out and setting: then `CC(C)C[C@H](NC(=O)[C@H](Cc1c[nH]c2ccccc12)NC(=O)OC(C)(C)C)C(=O)N[C@@H](CCC(=O)O)C(N)=O` (HELM PEPTIDE1{[CC(C)(C)OC(=O)[*:2]].W.L.E.[am]}$$$$V2.0), with 11 µmol/kg; and `CCCC[C@H](NC(=O)[C@H](Cc1c[nH]c2ccccc12)NC(=O)OC(C)(C)C)C(=O)N[C@@H](CC(=O)O)C(N)=O` (HELM PEPTIDE1{[CC(C)(C)OC(=O)[*:2]].W.[Nle].D.[am]}$$$$V2.0), with 14 µmol/kg; and `CC(C)(C)OC(=O)N[C@@H](Cc1c[nH]c2ccccc12)C(=O)N[C@@H](Cc1ccccc1)C(=O)N[C@@H](CC(=O)O)C(N)=O` (HELM PEPTIDE1{[CC(C)(C)OC(=O)[*:2]].W.F.D.[am]}$$$$V2.0), with 26.5 µmol/kg. Consider `CSCC[C@H](NC(=O)[C@H](Cc1c[nH]c2ccccc12)NC(=O)OC(C)(C)C)C(=O)N[C@@H](CC(=O)OCc1ccccc1)C(N)=O` (HELM PEPTIDE1{[CC(C)(C)OC(=O)[*:2]].W.M.D.[am]}|CHEM1{[c1ccc(CO[*:1])cc1]}$PEPTIDE1,CHEM1,4:R3-1:R1$$$V2.0), for which the ED50 entry in the assay filed under Rattus norvegicus was “inactive”. For `O=C(N[C@@H](Cc1c[nH]c2ccccc12)C(=O)O)c1ccc(Cl)cc1`, the median effective dose (ED50) in assay [1] turned out to be 170 µmol/kg.

For `CC[C@H](C)[C@H](NC(=O)[C@H](Cc1c[nH]c2ccccc12)NC(=O)OC(C)(C)C)C(=O)N[C@@H](CC(=O)O)C(N)=O` (HELM PEPTIDE1{[CC(C)(C)OC(=O)[*:2]].W.I.D.[am]}$$$$V2.0), the median effective dose (ED50) in assay [1] stood at 25 µmol/kg. As to `CC(C)C[C@H](NC(=O)[C@H](Cc1c[nH]c2ccccc12)NC(=O)OC(C)(C)C)C(=O)N[C@@H](C)C(N)=O` (HELM PEPTIDE1{[CC(C)(C)OC(=O)[*:2]].W.L.A.[am]}$$$$V2.0), the ED50 in assay [1] came to 150 µmol/kg.

In assay [1], `CC(C)C[C@H](NC(=O)[C@H](Cc1c[nH]c2ccccc12)NC(=O)OCc1ccccc1)C(=O)N[C@@H](CC(=O)O)C(N)=O` (HELM PEPTIDE1{[O=C(OCc1ccccc1)[*:2]].W.L.D.[am]}$$$$V2.0) came in with a 50% effective dose (ED50) of 38 µmol/kg. On the same count and under the same terms, then `C[C@H](NC(=O)[C@H](Cc1c[nH]c2ccccc12)NC(=O)OC(C)(C)C)C(=O)N[C@@H](CC(=O)O)C(N)=O` (HELM PEPTIDE1{[CC(C)(C)OC(=O)[*:2]].W.A.D.[am]}$$$$V2.0), with 30 µmol/kg; and `CC(C)C[C@H](NC(=O)[C@H](Cc1c[nH]c2ccccc12)NC(=O)OC(C)(C)C)C(=O)N[C@@H](CC(N)=O)C(=O)O` (HELM PEPTIDE1{[CC(C)(C)OC(=O)[*:2]].W.L.N}$$$$V2.0), with 19 µmol/kg; and `CCCN(CCC)C(=O)C(CCC(=O)O)NC(=O)c1ccccc1` (stereo not given), with 350 µmol/kg.

`CC(C)C[C@H](NC(=O)[C@H](Cc1c[nH]c2ccccc12)NC(=O)OC(C)(C)C)C(=O)N[C@@H](CC(=O)OCc1ccccc1)C(N)=O` (HELM PEPTIDE1{[CC(C)(C)OC(=O)[*:2]].W.L.D.[am]}|CHEM1{[c1ccc(CO[*:1])cc1]}$PEPTIDE1,CHEM1,4:R3-1:R1$$$V2.0): the ED50 entry in the assay filed under Rattus norvegicus is “inactive”. For `CC(C)C[C@H](NC(=O)[C@H](Cc1c[nH]c2ccccc12)NC(=O)OC(C)(C)C)C(=O)N[C@@H](CC(=O)O)C(=O)O` (HELM PEPTIDE1{[CC(C)(C)OC(=O)[*:2]].W.L.D}$$$$V2.0), in assay [1], the 50% effective dose (ED50) was determined as 27.3 µmol/kg. Still for that read-out and setting: then `CC(C)(C)OC(=O)N[C@@H](Cc1c[nH]c2ccccc12)C(=O)NCC(=O)N[C@@H](CC(=O)O)C(N)=O` (HELM PEPTIDE1{[CC(C)(C)OC(=O)[*:2]].W.G.D.[am]}$$$$V2.0), with 60 µmol/kg.

With `CSCC[C@H](NC(=O)[C@H](Cc1c[nH]c2ccccc12)NC(=O)CNC(=O)OC(C)(C)C)C(=O)N[C@@H](CC(=O)O)C(N)=O` (HELM PEPTIDE1{[CC(C)(C)OC(=O)[*:2]].G.W.M.D.[am]}$$$$V2.0), the ED50 in assay [1] is 8 µmol/kg. The compound `CC(C)C[C@H](NC(=O)[C@H](Cc1c[nH]c2ccccc12)NC(=O)OC(C)(C)C)C(=O)N[C@H](CC(=O)O)C(N)=O` gave an ED50 in assay [1] of 17 µmol/kg.
